Bioassay records from PubChem BioAssay.
Hits are enriched below; roughly 2.2% of the tested compounds scored in any of these assays.
CR mimetic SO – lowers age-related superoxide in aged yeast cells; S. cerevisiae aged cells, superoxide DHE fluorescence; stronger effect = lower value; superoxide response (% of plate mean), % at 10 µM; 330,000 compounds, 0.18% hits; AID 2690;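 active means superoxide response under a set limit, about three screen SD below normal, cut at about 65% in these data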;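 further: yeast aged for seven days with compound at 30 °C before DHE staining; 100% = average MFI of all compound-treated wells on the plate with controls excluded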
PglD inh – inhibitors of Campylobacter jejuni PglD acetyltransferase; 360,000 compounds, 0.098% hits; inhibition, % at 12.5 µM; purified PglD enzyme, DTNB colorimetric CoA detection; in the data active means inhibition above about 16%, passing the limit was not always enough
Cneo AK release – causes C. neoformans cell lysis; adenylate kinase release luminescence, 4 h; normalised: neutral wells 0, clomiphene wells 100; lysis activity, % at 15 µM; 360,000 compounds, 0.2% hits; AID 651654;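 active means mean lysis activity across replicates of at least 80%, whatever share of replicates individually reach that level; inactive means mean lysis activity below 80%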
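Assay system: log-phase C. neoformans yeast / Quantity: yeast cell density of 5 × 10^6 cells/mL / Medium: fresh YPD growth medium / Compound: single dose / Timing: static 4 h at 37 °C with compound, 1 h detection / Measured by: adenylate kinase release luminescence / Read-out: lysis from increased AK signal / Benchmarks: Clomiphene as positive lysis control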
SUMO Mot1 rescue – inhibitors of SUMOylation pathway: yeast Mot1-301 growth rescue; S. cerevisiae Mot1-301 growth rescue, ATP luminescence, 38.5C; percent above DMSO median, 100 means doubled; growth rescue, % at 18.8 µM; 320,000 compounds, 1% hits;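 active means every valid replicate shows activation above 250% relative to neutral control wells; inactive means the rest, any valid replicate at or below 250%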;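 further: OY570 slx delta 5 strain wells were the positive control but not used for scaling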
Ecoli rRNA inh – inhibitors of bacterial rRNA selective over humanized ribosomes; E. coli WT GFP vs humanized-ribosome RFP mutants, fluorescence, 24 h; stronger effect = lower value; DMSO median 0, no signal -100; GFP signal change (wild-type ribosome), % (test concentration not listed); 350,000 compounds, 1.6% hits;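 active means significant combined selectivity score with lowered wild-type GFP, culture density cut under 30%, mutant RFP and density less affected; inactive means any of these conditions unmet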
* marks the source's active call; other numbers are inactive results; / = no result given; + = active, no number; ! = not active in a repeat.

SMILES	CR mimetic SO	PglD inh	Cneo AK release	SUMO Mot1 rescue	Ecoli rRNA inh
O=C(CC(Cc1ccccc1)C(=O)O)Nc1ccc(Cl)c(Cl)c1 (stereo not given)	106.8	7.9	1.5	-21.2	-43.1
CCN(CC)S(=O)(=O)c1ccc(N2CCCC2)c(NS(=O)(=O)c2ccccc2)c1	72.2	-10.4	-1.1	-12.3	/
Cc1ccc(Nc2nc(=O)c3cccnc3s2)c(Br)c1	110.8	10.4	2.1	30.7	-21.7*
C[C@@H]1CN([C@H](C)CO)S(=O)(=O)c2ccc(C#C[C@@H](C)O)cc2O[C@@H]1CN(C)Cc1ccncc1	/	1.5	83.5*	/	-1.3
CN(C)c1ccc(CN(C(=O)c2ccc(Cl)c([N+](=O)[O-])c2)C2CCS(=O)(=O)C2)cc1 (stereo not given)	116.1	/	/	341.5*	1.9
C[C@@H]1CN([C@@H](C)CO)C(=O)c2cc(/C=C/c3ccccc3)cnc2O[C@@H]1CN(C)S(C)(=O)=O	/	3.5	82.9*	/	2.5
CC(N)C12CC3CC(CC(C3)C1)C2 (stereo not given)	90.5	2.6	-0.5	328.7*!	10.7
CCC(=O)Nc1ccc2c(c1)C(=O)N(C)[C@H]1CC[C@@H](CC(=O)NCC3CC3)O[C@H]1CO2	/	1.2	-1.0	/	2.8
Fc1cccc(CCN2C(=S)NC[C@@H]2Cc2ccccc2)c1	119.8	-2.4	142.4*	-0.3	-48.4
COC(=O)N/N=C/c1cn(Cc2c(Cl)cccc2Cl)c2ccccc12	102.0	/	/	12.6	-18.7
Oc1c(C=Nc2ccc(Cl)cn2)sc2ccccc12	102.8	/	/	-11.7	-1.4
O=[N+]([O-])c1ccc(CNc2ccc(Cl)cc2)s1	99.3	-6.6	-3.3	-9.3	-52.6
CN(C)c1ccc(C(O)P(=O)(OC2CCCCC2)OC2CCCCC2)cc1 (stereo not given)	102.1	-0.6	-1.2	1.0	-33.7*
COc1ccccc1NC(=O)C(=O)NCC1COc2ccccc2O1 (stereo not given)	87.3	-0.1	0.1	-0.6	-22.9*
CCN(C[C@H]1N[C@@](CC)(C(=O)OC)[C@H]2C(=O)N(C)C(=O)[C@@H]12)C(=O)Nc1ccc(C(F)(F)F)cc1	122.0	0.5	-2.0	2.3	-24.4*
COc1ccc2c3c(n(C)c2c1)[C@H](CO)N(C)CC31CN(S(C)(=O)=O)C1	/	/	/	/	3.4
CCOC(=O)N1CCN(C(=O)c2cc3c(-c4cccc(OC)c4)nn(C)c3s2)CC1	135.3	-4.6	-0.4	-11.4	-28.6*
COc1cc(NC(=O)C/C(C)=N/NC(=O)C(=O)NCCO)c(OC)cc1Cl	107.9	/	/	-38.2	-51.8*
CCCCCOc1ccc(Cl)cc1CN1CCOCC1	78.8	/	/	137.4	/
CNC(=O)c1cc(C(=O)c2ccc(C(F)(F)F)cc2)c[nH]1	104.9	5.6	-0.3	83.0	-2.6
COc1ccc(NC(=O)c2noc(C(C)C)c2[N+](=O)[O-])cc1	100.0	4.1	84.1*	10.2	13.1
O=C(Cc1cccc2ccccc12)NCCOc1ccccc1F	98.5	1.2	9.6	-3.5	-38.9*
CC(NC(=O)COc1cccc(Br)c1)C(=O)O (stereo not given)	88.4	/	/	997.2*	3.7
Cc1cc(C)c2cccc(N)c2n1	110.7	3.1	0.2	232.0	-22.8*
CC(=O)N(C)C[C@@H]1Oc2c(cccc2N(C)C)C(=O)N(C)C[C@@H]1C	/	/	/	/	0.6
SMILES	CR mimetic SO	PglD inh	Cneo AK release	SUMO Mot1 rescue	Ecoli rRNA inh
COc1cc(C(N)=O)cc(Br)c1OCc1ccccc1	97.3	/	/	8.4	-27.7*
O=C(N[C@H]1CC[C@@H](CCNC(=O)C2CCCCC2)O[C@@H]1CO)c1ccccn1	/	0.1	-0.2	/	2.5
O=C(NCCc1ccccc1)C(=O)Nc1nccs1	90.7	1.0	/	-2.8	/
O=C(NC1CCCCC1)N[C@H]1CC[C@H](CCNS(=O)(=O)c2ccc(Cl)cc2)O[C@H]1CO	/	0.0	2.1	/	-8.2
CC1=C(C(=O)OC2CCCCCCC2)C(c2cccc(O)c2)NC(=O)N1 (stereo not given)	88.7	/	/	-0.2	-33.4*
COc1ccc(CC(=O)NCC(=O)N/N=C/c2c[nH]c3ccccc23)cc1	106.2	1.0	-2.2	-3.0	-36.8*
Cc1ccc(C2CC(c3cccs3)=NN2C(=O)c2ccc(Br)o2)cc1 (stereo not given)	108.4	-2.3	199.9*	33.8	/
C[C@H]1CN([C@@H](C)CO)C(=O)c2ccccc2-c2ccccc2CO[C@H]1CN(C)C(=O)CCN(C)C	/	4.0	-1.4	/	-4.7
Nc1ccccc1-c1nnn(CC(=O)Nc2ccc3c(c2)OCCO3)n1	103.2	3.6	6.8	/	-25.2*
N#Cc1cc(N)c(Nc2ccccc2)cc1C#N	86.2	5.5	0.9	-15.3	/
COCC1CN(CCc2ccc(F)cc2)S(=O)(=O)c2c(F)cccc2O1 (stereo not given)	/	/	/	/	-22.1*
COc1ccc(CN(C)C[C@H]2Oc3c(NS(C)(=O)=O)cccc3C(=O)N([C@@H](C)CO)C[C@@H]2C)cc1	/	-2.8	0.3	/	-1.6
Cc1ccc(S(=O)(=O)NNC(=O)Nc2cccc(F)c2)c(C)c1	102.1	2.9	-0.8	-8.1	3.4
C[C@H](CO)N1C[C@H](C)[C@@H](CN(C)Cc2ccc(C(=O)O)cc2)Oc2c(NC(=O)CCC(F)(F)F)cccc2C1=O	/	/	/	/	-1.6
CCc1ccc(N(C(C)=O)C2C=CS(=O)(=O)C2)cc1 (stereo not given)	85.5	-2.3	2.2	531.3*	/
Cc1ccccc1OCC(O)Cn1c(NCc2ccco2)nc2c1c(=O)n(C)c(=O)n2C (stereo not given)	82.6	-15.5	-0.3	-17.8	-26.1*
CN1CCN(c2ccc(NC(=O)c3ccc([N+](=O)[O-])o3)cc2Cl)CC1	133.7	0.8	-5.0	-1.3	-36.2
O=C(Nc1cc(F)ccc1F)N1C[C@@H]2[C@H](c3ccccc31)[C@H](CO)N2C(=O)c1ccccc1	/	3.2	-3.5	/	-2.5
C[C@@H]1CN([C@@H](C)CO)C(=O)c2cc(NC(=O)Cc3cn(C)c4ccccc34)ccc2O[C@@H]1CN(C)S(=O)(=O)c1cn(C)cn1	/	12.6	-0.8	/	4.7
CC(C)(C)N(Cc1ccccc1)C(=O)CN1C(=O)c2ccccc2C1=O	91.7	-0.1	-0.3	-7.7	3.9
CCN(CC)P(=O)(c1ccccc1)c1c(C)nc2ccccn12 (stereo not given)	98.0	/	/	276.0*	1.4
O=C(NCC[C@H]1CC[C@H](NC(=O)C2CCC2)[C@@H](CO)O1)c1cc(Cl)cc(Cl)c1	/	0.6	-0.4	/	-2.0
Cc1ccc(S(=O)(=O)N(C)C[C@H]2OCCCC[C@H](C)Oc3ccc(NC(=O)c4ccccc4)cc3C(=O)N([C@H](C)CO)C[C@@H]2C)cc1	/	-1.1	8.6	/	-1.8
COc1ccc(NC(=O)c2nc(SC)ncc2Cl)cc1	109.2	/	/	1.1	-7.1
C[C@@H]1CN([C@H](C)CO)C(=O)c2cccc(NC(=O)c3ccncc3)c2O[C@@H]1CN(C)Cc1ccc(-c2ccccc2)cc1	/	5.5	100.8*	/	-3.8
C=CCN=C(NC#N)SC	42.7*	-7.8	0.7	-10.0	10.3
